This is an account of results in ChEMBL document CHEMBL1131198, “From micromolar to nanomolar affinity: a systematic approach to identify the binding site of CGRP at the human calcitonin gene-related peptide 1 receptor” (J Med Chem, 1998).

Square brackets hold non-standard residues; d marks the D form. Peptide text beside a SMILES is read from it. Hyp = O=C(O)[C@@H]1C[C@@H](O)CN1; Tic = O=C(O)[C@@H]1Cc2ccccc2CN1

A word on the IC50: it is the point on the concentration scale where inhibition reaches its midpoint.

Calcitonin gene-related peptide type 1 receptor (Homo sapiens, UniProt Q16602), sequence (Q16602 whole entry): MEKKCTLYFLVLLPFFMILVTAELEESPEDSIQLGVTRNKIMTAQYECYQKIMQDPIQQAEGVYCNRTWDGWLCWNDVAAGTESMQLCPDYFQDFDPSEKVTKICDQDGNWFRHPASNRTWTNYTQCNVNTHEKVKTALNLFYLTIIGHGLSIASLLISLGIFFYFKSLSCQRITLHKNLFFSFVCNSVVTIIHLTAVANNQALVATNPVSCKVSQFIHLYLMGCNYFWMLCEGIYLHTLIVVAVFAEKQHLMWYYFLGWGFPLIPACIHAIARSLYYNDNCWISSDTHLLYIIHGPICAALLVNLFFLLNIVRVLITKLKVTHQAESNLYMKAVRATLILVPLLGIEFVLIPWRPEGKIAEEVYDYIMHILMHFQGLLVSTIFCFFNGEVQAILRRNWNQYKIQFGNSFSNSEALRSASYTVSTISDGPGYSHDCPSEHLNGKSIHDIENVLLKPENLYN
Calcitonin gene-related peptide type 1 receptor (Homo sapiens, UniProt O60894+Q16602), sequence (Q16602 whole entry, one chain of several): as the sequence (Q16602 whole entry) above

The target of the first experiment is Calcitonin gene-related peptide type 1 receptor (Homo sapiens, UniProt Q16602). The experiment is described as follows: (§1) CGRP1 receptor affinity on human neuroblastoma cells SK-N-MC, which selectively express the human CGRP1 receptor. In short, it runs like this:
(§2)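 SK-N-MC membranes (cells grown in DMEM, detached with PBS/0.02% EDTA, homogenized, pellet in Tris buffer pH 7.40 with 1% BSA, 0.1% bacitracin, stored -80 °C) diluted 1:10 in assay buffer (50 mM Tris, 150 mM NaCl, 5 mM MgCl2, 1 mM EDTA, pH 7.40).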
Turning to `CC(C)[C@H](NC(=O)[C@H](CC(N)=O)NC(=O)[C@@H](NC(=O)[C@@H]1CCCN1C(=O)[C@H](NC(=O)[C@@H](N)Cc1ccc(O)cc1)C(C)C)[C@@H](C)O)C(=O)NCC(=O)N[C@@H](CO)C(=O)N[C@@H](CCC(=O)O)C(=O)N[C@@H](C)C(=O)N[C@@H](Cc1ccccc1)C(=O)O`, the 50% inhibitory concentration (IC50) was determined as 19 µM. Same read-out and setting: under `CC(C)[C@H](NC(=O)[C@H](CC(N)=O)NC(=O)[C@H](NC(=O)[C@@H]1CCCN1C(=O)[C@@H](NC(=O)[C@@H](N)Cc1ccc(O)cc1)C(C)C)[C@@H](C)O)C(=O)NCC(=O)N[C@@H](CO)C(=O)N[C@@H](CCC(=O)O)C(=O)N[C@@H](C)C(=O)N[C@@H](Cc1ccccc1)C(=O)O` stands “No displacement”; under `CC(C)[C@H](NC(=O)[C@H](CC(N)=O)NC(=O)[C@@H](NC(=O)[C@@H]1CCCN1C(=O)[C@@H](NC(=O)[C@@H](N)Cc1ccc(O)cc1)C(C)C)[C@@H](C)O)C(=O)NCC(=O)N[C@@H](CO)C(=O)N[C@H](CCC(=O)O)C(=O)N[C@@H](C)C(=O)N[C@@H](Cc1ccccc1)C(=O)O`, “No displacement”; under `CC(C)[C@H](NC(=O)[C@H](CC(N)=O)NC(=O)[C@@H](NC(=O)[C@@H]1CCCN1C(=O)[C@@H](NC(=O)[C@@H](N)Cc1ccc(O)cc1)C(C)C)[C@@H](C)O)C(=O)NCC(=O)N[C@@H](CO)C(=O)N[C@@H](CCC(=O)O)C(=O)N[C@@H](C)C(=O)N[C@H](Cc1ccccc1)C(=O)O`, “No displacement”. Consider `CC(C)[C@H](NC(=O)[C@@H](N)Cc1ccc(O)cc1)C(=O)N1CCC[C@H]1C(=O)N[C@H](C(=O)N[C@@H](CC(N)=O)C(=O)N[C@@H](C(=O)NCC(=O)N[C@@H](CO)C(=O)N[C@@H](CCC(=O)O)C(=O)N[C@@H](C)C(=O)N[C@@H](Cc1ccccc1)C(=O)O)C(C)C)[C@@H](C)O`, for which the IC50 result is on record as “No displacement”. Still for that read-out and setting: the same measure for `CC(C)[C@H](NC(=O)[C@H](CC(=O)O)NC(=O)[C@@H](NC(=O)[C@@H]1CCCN1C(=O)[C@@H](NC(=O)[C@@H](N)Cc1ccccc1)C(C)C)[C@@H](C)O)C(=O)NCC(=O)N1Cc2ccccc2C[C@H]1C(=O)N[C@@H](Cc1ccccc1)C(=O)N[C@@H](C)C(=O)N[C@@H](Cc1ccccc1)C(N)=O` (H-FVPTDVG[Tic]FAF-NH2): 0.146 µM; for `C[C@H](NC(=O)[C@@H](N)Cc1ccc(O)cc1)C(=O)N[C@@H](Cc1ccccc1)C(=O)O` (H-Tyr-Ala-Phe-OH): “No displacement”. Same read-out and setting: the same measure for `CC(C)[C@H](NC(=O)[C@@H](N)Cc1ccc(O)cc1)C(=O)N1CCC[C@H]1C(=O)O` (H-Tyr-Val-Pro-OH): “No displacement”; for `C[C@H](NC(=O)[C@H](CCC(=O)O)NC(=O)[C@@H](N)Cc1ccc(O)cc1)C(=O)N[C@@H](Cc1ccccc1)C(=O)O` (H-YEAF-OH): “No displacement”. Same read-out and setting: under `CC(C)[C@H](NC(=O)[C@@H](N)Cc1ccc(O)cc1)C(=O)N1CCC[C@H]1C(=O)N[C@H](C(=O)O)[C@@H](C)O` (H-YVPT-OH) stands “No displacement”. Turning to H-YGSEAF-OH, the IC50 entry is “No displacement”. Same read-out and setting: under H-YNVGSEAF-OH stands “No displacement”; under H-YSEAF-OH, “No displacement”; under H-YVATNVGSEAF-OH, “No displacement”. Still for that read-out and setting: under H-YVGSEAF-OH stands “No displacement”. Same read-out and setting: the same measure for H-YVPANVGSEAF-OH: “No displacement”. For H-YVPFNVGSEAF-OH, the IC50 result was “No displacement”. The same measure, in the same setting: the same measure for H-YVPTN-OH: “No displacement”; for H-YVPTNAGSEAF-OH: “No displacement”; for H-YVPTNFGSEAF-OH: “No displacement”. On the same count and under the same terms, under H-YVPTNV-OH stands “No displacement”; under H-YVPTNVASEAF-OH, “No displacement”; under H-YVPTNVFSEAF-OH, “No displacement”.

Turning to H-YVPTNVG-OH, the IC50 result is “No displacement”. The same measure, in the same setting: under H-YVPTNVGFEAF-OH stands “No displacement”. For H-YVPTNVGS-OH, the IC50 result is reported as “No displacement”. For H-YVPTNVGSE-OH, the IC50 entry is “No displacement”. Same read-out and setting: under H-YVPTNVGSEA-OH stands “No displacement”. Still for that read-out and setting: under H-YVPTNVGSEAA-OH stands “No displacement”. As to H-YVPTNVGSEFF-OH, the IC50 result is recorded as “No displacement”.

In the next experiment the target is Calcitonin gene-related peptide type 1 receptor (Homo sapiens, UniProt O60894+Q16602). Described as §1. In a few lines:
as §2
Take `CC(C)[C@H](NC(=O)[C@H](CC(N)=O)NC(=O)[C@@H](NC(=O)[C@@H]1C[C@@H](O)CN1C(=O)[C@@H](NC(=O)[C@@H](N)Cc1ccc(O)cc1)C(C)C)[C@@H](C)O)C(=O)NCC(=O)N[C@@H](CO)C(=O)N[C@@H](CCC(=O)O)C(=O)N[C@@H](C)C(=O)N[C@@H](Cc1ccccc1)C(=O)O` (H-YV[Hyp]TNVGSEAF-OH): the IC50 came out at 9 µM. As to Ac-FVPTDVGAFAF-OH, the IC50 was 0.205 µM. As to Ac-FVPTNVGSEAF-OH, the IC50 came to 4.5 µM.

Take Ac-PTDVGAFAF-OH: the IC50 amounted to 0.49 µM. On the same count and under the same terms, under Ac-VPTDVGAFAF-OH stands 0.3 µM.

With H-AVPTNVGSEAF-OH, the IC50 was determined as 24 µM.

With H-FPPTNVGSEAF-OH, the IC50 is 3.4 µM. On the same count and under the same terms, under H-FVPPNVGSEAF-OH stands above 10 µM; under H-FVPTDVGAFAF-OH, 0.159 µM; under H-FVPTDVGAHAF-OH, 0.36 µM. Still for that read-out and setting: the same measure for H-FVPTDVGPEAF-OH: 0.47 µM; for H-FVPTDVGSEAF-OH: above 3 µM; for H-FVPTDVGSQAF-OH: 1.2 µM. Take H-FVPTNPGSEAF-OH: the half-maximal inhibitory concentration (IC50) is above 10 µM. Same read-out and setting: the same measure for H-FVPTNVGPEAF-OH: 0.28 µM; for H-FVPTNVGSEAF-OH: 3 µM; for H-FVPTNVGSEPF-OH: above 10 µM.

Consider H-FVPTNVGSKAF-OH, for which the half-inhibitory concentration (IC50) was determined as 2.7 µM. Take H-FVPTNVGSPAF-OH: the IC50 is above 10 µM.

With H-FVPTNVPSEAF-OH, the IC50 is above 10 µM.

With H-FVPTPVGSEAF-OH, the IC50 was determined as 4.5 µM. The same measure, in the same setting: under H-ILSSTNVGSEAF-OH stands 10 µM; under H-NFVPRSKISPEAF-OH, 10 µM; under H-NFVPRSKISPQGY-OH, 10 µM.

On to H-NFVPTNVGSNTY-OH, for which the half-maximal inhibitory concentration (IC50) worked out at 10 µM. Same read-out and setting: the same measure for H-NFVPTNVGSQGY-OH: 10 µM. Take H-NVAPRSKISPEAF-OH: the 50% inhibitory concentration (IC50) is 10 µM. The same measure, in the same setting: the same measure for H-NVAPTNVGSEAF-OH: 10 µM; for H-NVAPTNVGSQGY-OH: 10 µM.

Take H-PTDVGAFAF-OH: the IC50 came to 0.22 µM. H-VPTDVGAFAF-OH: the IC50 worked out at 0.2 µM. On to H-YAPTNVGSEAF-OH, for which the IC50 was 8 µM. The same measure, in the same setting: under H-YFPTNVGSEAF-OH stands 14 µM; under H-YPTNVGSEAF-OH, 24 µM; under H-YTNVGSEAF-OH, 18 µM. On the same count and under the same terms, the same measure for H-YVFTNVGSEAF-OH: 45 µM; for H-YVPSNVGSEAF-OH: above 100 µM; for H-YVPTAVGSEAF-OH: above 100 µM.

For the compound H-YVPTDVGSEAF-OH, the IC50 came out at 5 µM. Still for that read-out and setting: the same measure for H-YVPTFVGSEAF-OH: 70 µM; for H-YVPTLVGSEAF-OH: 7 µM.

H-YVPTNVGAEAF-OH: the IC50 came to 4 µM. On the same count and under the same terms, the same measure for H-YVPTNVGSAAF-OH: above 10 µM; for H-YVPTNVGSEAY-OH: 32 µM; for H-YVPTNVGSEGF-OH: 51 µM. Same read-out and setting: the same measure for H-YVPTNVGSFAF-OH: 4.79 µM; for H-YVPTNVGSHAF-OH: 4.28 µM; for H-YVPTNVGSKAF-OH: 6.5 µM. For the compound H-YVPTNVGSLAF-OH, the IC50 is 8.55 µM. Still for that read-out and setting: under H-YVPTNVGSQAF-OH stands 6.9 µM; under H-YVPTQVGSEAF-OH, 95 µM.
